# Published values of several laboratories.
# Target: 3-phosphoinositide-dependent protein kinase 1 (PDPK1, Homo sapiens, UniProt O15530)
# Sequence (O15530 1-556, as in one of the studies): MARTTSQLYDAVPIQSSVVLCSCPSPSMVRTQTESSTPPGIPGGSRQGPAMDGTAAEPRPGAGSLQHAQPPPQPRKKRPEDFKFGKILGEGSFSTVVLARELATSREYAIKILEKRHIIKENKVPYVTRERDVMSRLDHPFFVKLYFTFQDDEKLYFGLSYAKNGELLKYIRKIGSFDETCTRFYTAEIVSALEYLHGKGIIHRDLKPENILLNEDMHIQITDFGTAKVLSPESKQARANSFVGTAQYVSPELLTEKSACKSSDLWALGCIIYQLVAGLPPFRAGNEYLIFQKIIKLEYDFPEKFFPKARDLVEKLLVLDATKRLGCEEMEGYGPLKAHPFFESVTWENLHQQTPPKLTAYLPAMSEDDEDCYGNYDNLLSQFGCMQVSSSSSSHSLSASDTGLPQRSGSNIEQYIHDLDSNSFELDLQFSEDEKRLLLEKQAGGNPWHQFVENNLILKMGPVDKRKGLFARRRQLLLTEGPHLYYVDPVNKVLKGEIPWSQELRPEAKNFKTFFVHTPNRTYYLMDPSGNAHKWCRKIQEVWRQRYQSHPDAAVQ
Compound,test,setting,remaining binding
Cc1nc(Nc2ncc(C(=O)Nc3c(C)cccc3Cl)s2)cc(N2CCN(CCO)CC2)n1,"cell-free assay, competition with immobilised ligand",0.1 µM,100%
CCN1CCN(Cc2ccc(C(=O)Nc3ccc(C)c(Oc4ccc5c(c4)CC(=O)N5)c3)cc2C(F)(F)F)CC1,"binding, competition with immobilised ligand",1 µM,100%
O=C(NCCCN1CCOCC1)c1ccc(Nc2nccc(-c3cc4ccccc4s3)n2)cc1,"binding, competition with immobilised ligand",1 µM,99%
CC1CCCN1c1nccc(-c2cnn3ncccc23)n1 (stereo not shown),binding,1 µM,89%
Cc1c(-c2ccccc2)oc2c(C(=O)OCCN3CCCCC3)cccc2c1=O,"cell-free assay, competition with immobilised ligand",10 µM,100%
O=C(c1ccc(Nc2nccc(-c3cc4ccccc4s3)n2)cc1)N1CCC(N2CCCC2)CC1,"binding, competition with immobilised ligand",1 µM,100%
Cc1cnn2ncc(-c3ccnc(N(C)C)n3)c2c1,binding,1 µM,100%
CCN(CC)Cc1cc(Nc2ccnc3cc(Cl)ccc23)ccc1O,"cell-free assay, competition with immobilised ligand",0.1 µM,100%
CS(=O)(=O)NCC[C@H](NC(=O)c1cncc2c1cnn2-c1ccc(F)cc1)c1ccnc(S(C)(=O)=O)c1,"cell-free assay, competition with immobilised ligand",1 µM,100%
CNC(=O)[C@@H]1CC[C@@H](n2c(-c3ccc4cnccc4c3)nc3ccc(C(=O)NCc4cccc(C(N)=O)c4)cc32)C1,"binding, competition with immobilised ligand",1 µM,51%
COc1ccc2c(c1)O[C@H](c1ccc(OC)c(OC)c1)C[C@@H]2NC(=O)C1(c2ccc3c(c2)OC(F)(F)O3)CC1,"cell-free assay, competition with immobilised ligand",1 µM,100%
C[C@@H]1CN(c2ccc3ncc(-c4ccc5[nH]nc(C6CC6)c5c4)n3n2)C[C@H](C)O1,"binding, competition with immobilised ligand",0.5 µM,100%
COc1ccnn2ncc(-c3ccnc(N(C)C)n3)c12,binding,1 µM,100%
O=C(c1ccc(Nc2ncc(Cl)c(-c3cc4ccccc4s3)n2)cc1)N1CCC(N2CCCC2)CC1,"binding, competition with immobilised ligand",1 µM,78%
O=C(NCC1CCOCC1)c1n[nH]cc1NC(=O)c1c(F)cccc1F,"binding, competition with immobilised ligand",1 µM,100%
C[C@H](c1ccc(F)cc1)N(Cc1cccc(C(=O)O)c1)C(=O)c1cnc2ccccc2c1,"cell-free assay, competition with immobilised ligand",1 µM,100%
C[C@H]1CCN(c2nccc(-c3cnn4ncccc34)n2)C1,binding,1 µM,100%
O=C(Nc1cccnn1)N1CCC(=Cc2cccc(Oc3ccc(C(F)(F)F)cn3)c2)CC1,"cell-free assay, competition with immobilised ligand",1 µM,85%
N#Cc1ccccc1CSc1nnc2c(n1)[nH]c1ccccc12,"binding, competition with immobilised ligand",10 µM,91%
CN(C)c1nccc(-c2cnn3ncccc23)n1,binding,1 µM,100%
FC(F)(F)Oc1cccc(-c2cnc3ccc(-c4ccncc4)nn23)c1,"cell-free assay, competition with immobilised ligand",5 µM,90%
COc1ccc2cc(OCC3(C(=O)O)CN(C(=O)c4ccc(F)cc4)C3)ccc2c1,"cell-free assay, competition with immobilised ligand",1 µM,100%
Cc1ccc(NC(=O)c2ccc(CN3CCN(C)CC3)cc2)cc1Nc1nccc(-c2cccnc2)n1,"cell-free assay, competition with immobilised ligand",0.1 µM,100%
CNC(=O)Nc1ccc2c(c1)CC[C@@]21OC(=O)N(CC(=O)N(Cc2ccc(F)cc2)[C@@H](C)C(F)(F)F)C1=O,"cell-free assay, competition with immobilised ligand",1 µM,88%
C[C@@H](c1ccc(-n2cnc3c(N)ncnc32)cc1)N1CCc2nn(C)c(Cc3ccccc3)c2C1=O,"binding, competition with immobilised ligand",0.1 µM,100%
COc1cc2ncnc(Nc3ccc(F)c(Cl)c3)c2cc1OCCCN1CCOCC1,"cell-free assay, competition with immobilised ligand",0.1 µM,100%
O=C(NC[C@@H]1[C@H]2CN(C(=O)OCc3cc(C(F)(F)F)cc(C(F)(F)F)c3)C[C@@H]12)c1ccc2[nH]nnc2c1,"cell-free assay, competition with immobilised ligand",1 µM,96%
CC(C)(C)c1ccc(-c2nc(CBr)nn2-c2cccc(O)c2)cc1,"cell-free assay, competition with immobilised ligand",10 µM,89%
CS(=O)(=O)CCNCc1ccc(-c2ccc3ncnc(Nc4ccc(OCc5cccc(F)c5)c(Cl)c4)c3c2)o1,"cell-free assay, competition with immobilised ligand",0.1 µM,100%
N[C@@H]1CCN(c2nccc(-c3cnn4ncccc34)n2)C1,binding,1 µM,96%
CCN(CC)CCNC(=O)c1c(C)[nH]c(/C=C2\C(=O)Nc3ccc(F)cc32)c1C,"cell-free assay, competition with immobilised ligand",10 µM,39%
NS(=O)(=O)c1cc(NC(=O)C2(c3ccccc3Cl)CC2)ccc1Oc1cccc(Cl)c1,"cell-free assay, competition with immobilised ligand",1 µM,85%
CN1CC[C@H](c2c(O)cc(O)c3c(=O)cc(-c4ccccc4Cl)oc23)[C@H](O)C1,"cell-free assay, competition with immobilised ligand",10 µM,100%
CN(c1nccc(-c2cnn3ncccc23)n1)C1CC1,binding,1 µM,100%
